# SENP1 inh – SENP1 (human) catalytic domain inhibition; recombinant SENP1 catalytic domain, CyPet-SUMO1-YPet FRET cleavage; inhibition, % at 10 µM; 360,000 tested, 0.21% active; AID 624204;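 active = inhibition at least 30% at 10 µM, raw YFP signal under a set limit, fluorescence ratio 0.5 to 1.5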;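 note: 0% = enzyme with DMSO and 100% = no enzyme wells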
#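 Assay system: hSENP1 catalytic domain, recombinant. Amount: SENP1 enzyme, 20 pM final. Schedule: 50 min reaction, RT, dark. Technique: FRET, CFP and YFP emission. Control set: no-enzyme wells low, DMSO-plus-enzyme wells high control.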
# SENP8 block-1 – SENP8 protease inhibition. Q96LD8. purified SENP8, Z-RLRGG-aminoluciferin cleavage, luminescence. inhibition, % at 10 µM. 330,000 tested, 1.2% active; in the data active = inhibition above about 50%
# SENP6 inh – blocks the human protease SENP6; Q9GZR1; Recombinant SENP6 catalytic domain, aminoluciferin luminescence; inhibition, % at 10 µM; 330,000 tested, 1.8% active;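 active = inhibition above about 50% at the single tested dose, limit read from the data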;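 note: plate controls were DMSO wells with enzyme for no effect and DMSO wells lacking enzyme for full effect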
# SENP8 block-2 – blocks human SENP8 cleavage of Nedd8 substrate; recombinant SENP8, Nedd8 substrate fluorescence; 360,000 tested, 0.64% active; Q96LD8; AID 602440; inhibition, % at 20 µM; in the data active = inhibition mostly above about 40%, no sharp cut-off; inactive = mostly below about 27%
# UCH37 DUB inh – blocks the human deubiquitinase UCH37 | purified proteasome/UCH37, Ub-AMC cleavage fluorescence | inhibition, % (concentration not given with the values) | Q9Y5K5 | 330,000 tested, 0.33% active;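 active = mean inhibition over replicate wells above about 20%, limit read from the data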;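 note: 0% = compound-free wells with enzyme and 100% = wells lacking proteasome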
# Target sequence (Q9Y5K5 whole entry, looked up): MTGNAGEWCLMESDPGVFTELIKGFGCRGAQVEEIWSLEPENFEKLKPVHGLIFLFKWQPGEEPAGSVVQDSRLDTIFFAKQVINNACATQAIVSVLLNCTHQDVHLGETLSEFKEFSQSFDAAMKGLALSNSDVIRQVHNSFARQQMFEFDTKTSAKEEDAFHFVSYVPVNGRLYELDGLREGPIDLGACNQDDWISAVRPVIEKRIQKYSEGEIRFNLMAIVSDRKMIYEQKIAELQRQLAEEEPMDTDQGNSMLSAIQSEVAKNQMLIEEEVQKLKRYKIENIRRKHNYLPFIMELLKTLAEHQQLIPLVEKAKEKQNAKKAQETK
#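 System: Proteasome-associated human UCH37 deubiquitinase; Input: 0.15 nM proteasome in added enzyme buffer; Also added: Ub-AMC substrate from 1 µM stock; Incubation: 30 min compound-proteasome preincubation then 25 min substrate reaction, room temperature; Detection: fluorescence, ex 355 nm, em 460 nm; Read-out: % inhibition of Ub-AMC cleavage fluorescence; Benchmarks: no-proteasome and no-compound wells.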
# SENP7 block – inhibitors of human SENP7 protease | recombinant SENP7, Z-RLRGG-aminoluciferin luminescence, 40 min | inhibition, % at 5 µM | 330,000 tested, 1.5% active;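 active = inhibition above about 50% at the single test dose, limit read from the data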;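 note: plate controls were DMSO with enzyme for no effect and no enzyme buffer wells for full effect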
# Target sequence (Q9BQF6 706-1050 limits assumed): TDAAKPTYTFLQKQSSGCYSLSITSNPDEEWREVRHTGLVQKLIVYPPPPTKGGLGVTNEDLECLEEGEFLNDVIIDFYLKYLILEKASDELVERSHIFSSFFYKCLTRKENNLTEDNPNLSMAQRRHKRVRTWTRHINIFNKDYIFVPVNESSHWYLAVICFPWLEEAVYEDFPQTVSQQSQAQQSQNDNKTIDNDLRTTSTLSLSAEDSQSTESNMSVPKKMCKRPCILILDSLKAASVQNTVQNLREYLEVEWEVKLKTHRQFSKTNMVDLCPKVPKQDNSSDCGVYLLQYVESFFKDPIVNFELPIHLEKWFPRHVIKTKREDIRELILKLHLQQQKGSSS
# SENP8 conf-1 – human SENP8 inhibition, confirmed | inhibition, % at 12.5 µM | shares compounds with SENP7 block | Recombinant SENP8, Z-RLRGG-aminoluciferin luminescence, 60 min | 6,200 tested, 40% active;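 active = mean inhibition across replicates above about 50%, limit read from the data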
# SENP6 conf – confirmation of human SENP6 protease inhibitors | shares compounds with SENP7 block | recombinant SENP6, Z-RLRGG-aminoluciferin luminescence | inhibition, % at 12.5 µM | 6,200 tested, 58% active | AID 488915
# SENP7 conf – confirmation of human SENP7 protease inhibitors | 6,200 tested, 69% active | shares compounds with SENP7 block | recombinant SENP7, Z-RLRGG-aminoluciferin luminescence, 40 min | inhibition, % at 12.5 µM
# Casp3 select – inhibits human caspase-3 in SENP selectivity test; AID 488918; shares compounds with SENP7 block; inhibition, % at 12.5 µM; 6,200 tested, 60% active; purified caspase-3, Z-DEVD-aminoluciferin luminescence, 60 min;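 active = mean inhibition above about 50%, limit read from the data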;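 note: plate controls were enzyme with DMSO for no effect and wells without caspase-3 for full effect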
# Luc interf – counter-screen for SENP inhibitors: luminescence interference | shares compounds with SENP7 block | Pre-incubated SENP8/Z-RLRGG-aminoluciferin, luciferase luminescence interference | inhibition, % at 12.5 µM | 6,200 tested, 39% active | AID 488919;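 active = mean inhibition above about 50% when retested at one dose, limit read from the data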;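 note: plate controls were DMSO wells with completed reaction for no effect and substrate without enzyme for full effect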
# UCH37 confirm – UCH37 Ub-AMC cleavage inhibition, confirmed; shares compounds with UCH37 DUB inh; Proteasome-bound UCH37, Ub-AMC cleavage fluorescence; inhibition, % at 20 µM; 480 tested, 27% active;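 active = average inhibition over replicates above about 50%, so the earlier screening hit is confirmed, limit read from the data; inactive = the rest, counted as false positives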;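 note: based on cleavage rate fitted by regression over a 30 min kinetic read; 0% = proteasome plus Ub-AMC and 100% = Ub-AMC without proteasome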
# SENP8 conf-2 – SENP8 (human) inhibition, single concentration confirmation. shares compounds with SENP8 block-2. purified SENP8, Nedd8-AMC/pro-Nedd8 cleavage fluorescence, 30 min. inhibition, % at 25 µM. 1,400 tested, 15% active; in the data active = inhibition mostly above about 39%, no sharp cut-off; inactive = mostly below about 34%
# SENP1 inh conf – confirmation of human SENP1 SUMO protease inhibitors; shares compounds with SENP1 inh; recombinant SENP1, CyPet-SUMO1-YPet FRET cleavage; inhibition, % at 10 µM; 520 tested, 34% active; AID 651678; in the data active = inhibition mostly above about 35%, no sharp cut-off; inactive = mostly below about 32%;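 note: 0% = enzyme with DMSO and 100% = no enzyme control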
# SENP1 kinetic – SENP1 (human) inhibition, kinetic confirmation; AID 651690; recombinant SENP1, CyPet-SUMO1-YPet FRET kinetic cleavage; shares compounds with SENP1 inh; inhibition, % at 10 µM; 520 tested, 26% active; in the data active = inhibition mostly above about 32%, no sharp cut-off; inactive = mostly below about 29%;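 note: 0% = DMSO with enzyme and 100% = no enzyme substrate only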
# Starred values were filed as active, the others as inactive; i = inactive; · = not tested or not shown. A selection: hits, their analogues and other compounds. The true share with any hit is near 2.6%.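 Rule for the calls, unless noted: active = mean inhibition above about 50% in the one-dose retest (limit read from the data); inactive = the rest.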
SMILES,SENP1 inh,SENP8 block-1,SENP6 inh,SENP8 block-2,UCH37 DUB inh,SENP7 block,SENP8 conf-1,SENP6 conf,SENP7 conf,Casp3 select,Luc interf,others
Cc1ccc(NC(=O)N/C=C/c2ccccc2)cc1,1,-3,11,9,1,2,·,·,·,·,·,
COc1ccc(/C=N/NC(=O)c2nn(-c3ccccc3)c(=O)c3c(N)scc23)cc1,6,18,52*,74*,·,12,24,68*,21,61*,3,SENP8 conf-2=83*
CC(OC(=O)c1ccc([N+](=O)[O-])s1)C(=O)Nc1ncc(Cl)cc1Cl (stereo not drawn),1,62*,60*,19,58*,25,14,23,5,-6,-5,UCH37 confirm=4
CCOc1cccc(/C=C2\NC(=S)N(c3ccccc3)C2=O)c1O,48*,91*,92*,10,·,87*,83*,98*,102*,94*,69*,SENP1 inh conf=45*;SENP1 kinetic=18
COc1ccc(C(=O)Nc2ccc3c(c2)C(=O)NC3=O)cc1,-83,-5,-3,-385,-53,-6,·,·,·,·,·,
CC(=O)Oc1ccc(/C=C/c2nc3ccccc3c(=O)o2)cc1,52*,95*,96*,-134,-30,99*,74*,79*,55*,68*,50,SENP1 inh conf=-33;SENP1 kinetic=-22
CCOC(=O)C1=C(C)OC2(O)c3ccccc3C(=O)C12O (stereo not drawn),4,64*,69*,96*,79*,46,25,88*,82*,-4,-1,UCH37 confirm=72*;SENP8 conf-2=99*
Nc1nnc2c(n1)CCCC2,-1,50,56*,88*,21*,36,6,61*,36,19,-6,SENP8 conf-2=63*
Oc1ccc(C=NNc2nc(N3CCCCCC3)nc(N3CCCCCC3)n2)c(O)c1,·,·,·,·,2,·,·,·,·,·,·,
Nc1ccccc1C#Cc1ccc([N+](=O)[O-])cc1,33*,42,62*,31,3,47,46,46,81*,39,22,SENP1 inh conf=18;SENP1 kinetic=17
O=[N+]([O-])c1nn(-c2ccc3c(c2)OCCO3)n(O)c1=NCc1ccc(F)cc1Cl,62*,11,50*,52*,4,65*,5,20,28,10,6,SENP8 conf-2=21;SENP1 inh conf=2;SENP1 kinetic=9
COc1ccccc1N1C(=O)Cc2ccccc2C1=O,-4,19,69*,90*,0,40,18,63*,31,15,-3,SENP8 conf-2=55*
COc1ccc(/C=N/NC(=O)c2nn(-c3ccc(Cl)cc3)c(=O)c3c(N)scc23)cc1,2,18,61*,49*,·,15,-1,46,0,28,-2,SENP8 conf-2=61*
Cc1cccc(C(=O)N2CCCCCC2)c1,1,-8,-20,5,28,-11,·,·,·,·,·,UCH37 confirm=42
COc1ccc(C=NNC(=O)CN2CCS(=O)(=O)CC2)cc1,·,·,·,·,6,·,·,·,·,·,·,
O=c1nc(/C=C/c2ccc(O)c(O)c2)oc2ccccc12,-5,·,·,-113,12,·,·,·,·,·,·,
COc1ccc(N2CCN(C(=S)Nc3ccc(C)cc3C)CC2)cc1,-2,2,5,23,3,9,·,·,·,·,·,
O=[N+]([O-])c1ccc(C=NNS(=O)(=O)c2ccc(F)cc2)o1,·,·,·,·,3,·,·,·,·,·,·,
S=C(Nc1ccc(Nc2ccccc2)cc1)Nc1ccccn1,0,5,12,11,46*,10,·,·,·,·,·,UCH37 confirm=-4
CCN1C(=O)c2cccc3c(NC(=O)C4CCCCC4)ccc1c23,40*,0,-6,11,4,72*,-8,-2,-5,-5,-6,SENP1 inh conf=20;SENP1 kinetic=30*
Cc1nn(-c2ccccc2)c(C)c1C=Nn1cnnc1,·,·,·,·,0,·,·,·,·,·,·,
COc1cccc(NC(=O)CN(C)CC(=O)Nc2ccc3c(c2)OCO3)c1,3,-9,-5,6,4,5,·,·,·,·,·,
Cc1ccc(C=NNS(=O)(=O)c2ccccc2)o1,·,·,·,·,2,·,·,·,·,·,·,
Clc1ccccc1CON=C1CCCc2nonc21,·,·,·,·,4,·,·,·,·,·,·,
COc1ccc(-c2cc(=O)n(-c3ccc([N+](=O)[O-])cc3)[nH]2)cc1,7,79*,92*,87*,11,48,11,29,41,-3,8,SENP8 conf-2=24
SMILES,SENP1 inh,SENP8 block-1,SENP6 inh,SENP8 block-2,UCH37 DUB inh,SENP7 block,SENP8 conf-1,SENP6 conf,SENP7 conf,Casp3 select,Luc interf,others
O=C(NCCc1ccccc1)c1cnc2ccccn2c1=O,-1,-6,-20,-276,i,-8,·,·,·,·,·,
CC(=O)Oc1ccc(C(=O)Cc2ccc3ccccc3n2)c(O)c1C,49*,1,-7,33,2,74*,-24,-14,-4,-1,-4,SENP1 inh conf=25;SENP1 kinetic=19
O=c1[nH]c(CN2CCN(c3ncccn3)CC2)nc2c(Br)cc(Br)cc12,-14,-1,-24,10,4,-5,·,·,·,·,·,
COc1cc(/C=C2/SC(=S)N(C)C2=O)ccc1OC(=O)c1ccco1,34*,28,5,34,1,66*,8,7,3,16,28,SENP1 inh conf=32;SENP1 kinetic=27
COCCn1c(C)cc(C2=NNC(=Nc3ccc(Cl)cc3Cl)SC2)c1C,-3,1,11,-9,6,0,·,·,·,·,·,
Cc1ccsc1C=NNC(=O)CC(=O)NCC(C)C,·,·,·,·,4,·,·,·,·,·,·,

# Screens as filed in PubChem BioAssay.
